Drawing on ChEMBL document CHEMBL1144821, “Synthesis and cytotoxic evaluation of some cribrostatin-ecteinascidin analogues” (2008), this text covers GI50, TGI and CC50 for 4 compounds.

Holding throughout (assay type): functional
One assay deals with A549. Nature of the assay: Cytotoxicity against human A549 cells by SRB method. The method in brief: (§1)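 Human tumour lines (breast MDA-MB-231, lung A-549, colon HT-29) seeded in 96-well plates and left 24 h, then given vehicle or compound at 10 to 0.0026 µg/mL (10 dilutions) for 72 h. Read-out by SRB: PBS washes, 1% glutaraldehyde fix 15 min, 0.4% SRB in 1% acetic acid 30 min RT, dye extracted into 10 mM Tris base, A490. A time-zero plate was read before treatment.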
Background: Sulforhodamine B stains cellular protein and so reports cell mass.

A further assay deals with MDA-MB-231. Nature of the assay: Cytotoxicity against human MDA-MB-231 cells by SRB method. A digest of the protocol:
as §1

The subject of a further assay is HT-29. Nature of the assay: Cytotoxicity against human HT29 cells by SRB method. The settings on record: for CC50: read-out: LC50 (the source's name). The method in brief: as §1
Where [1] appears, read: read-out: LC50 (the source's name).

The GI50 is the concentration that inhibits growth by half. Low readings indicate more potent growth inhibition, high ones less potent growth inhibition. A word on the TGI: it is the concentration giving total growth inhibition. The low end stands for greater sensitivity of the cells, the high end for lower sensitivity of the cells. Turning to `COc1c(C)c(O)c2c(c1O)[C@@H]1C3=Cc4c(OC(C)=O)c(C)c5c(c4[C@H](COCc4ccccc4)N3[C@@H](C#N)[C@H](C2=O)N1C)OCO5`, in the assay on A549, growth was halved (GI50) at 6.57 µM. The compound further yielded a 50% growth inhibitory concentration (GI50) in the assay on MDA-MB-231 of 5.63 µM. In the assay with HT-29, halving of growth (GI50) required 4.06 µM, total growth inhibition (TGI) required 6.72 µM and the CC50 was 14.5 µM.
As for `C/C=C(/C)C(=O)OC[C@H]1c2c(c(OC(C)=O)c(C)c3c2OCO3)C=C2[C@H]3c4c(O)c(OC)c(C)c(O)c4C(=O)[C@@H](C(=O)N21)N3C`, the GI50 came out at 7.73 µM with A549, 14 µM in the assay with MDA-MB-231 and 11.1 µM with HT-29.
As to `COc1c(C)cc2c(c1OCc1ccccc1)[C@@H]1C3=Cc4c(OC(C)=O)c(C)c(OC)c(OC)c4[C@H](COCc4ccccc4)N3[C@@H](C#N)[C@H](C2)N1C`, the GI50 is 0.24 µM with A549, 0.26 µM in the assay with MDA-MB-231 and 0.2 µM in the assay with HT-29. For the same compound, the total growth inhibition concentration (TGI) in the assay with A549 stood at 0.3 µM; in the assay on MDA-MB-231 it was 0.35 µM; in the assay with HT-29, 0.26 µM. Further, the CC50 with A549 (setting [1]) is 0.41 µM; in the assay with MDA-MB-231 (setting [1]), 0.48 µM; with HT-29, 0.36 µM.
Take `C/C=C(/C)C(=O)OC[C@H]1C2=C(C=C3[C@H]4c5c(O)c(OC)c(C)c(O)c5C(=O)[C@@H](C(=O)N31)N4C)C(=O)C(C)=C(OC)C2=O` [CRIBROSTATIN 5]: the GI50 was 7.09 µM in the assay with A549, 4.49 µM in the assay on MDA-MB-231 and 6.74 µM in the assay on HT-29. Moreover, the TGI worked out at 11.6 µM in the assay on A549 and 7.43 µM in the assay with HT-29.
